Each structure is given as a SMILES string. Calls of active or inactive are those of the source. The calls are words filed in the database; no cut-off is given here.

The results in this text go back to ChEMBL document CHEMBL3085741, “Structure-activity relationships and molecular modeling of sphingosine kinase inhibitors” (J Med Chem, 2013).

Assay [1] concerns the target T1, Sphingosine kinase 1 (Homo sapiens, UniProt Q9NYA1). Nature of the assay: Inhibition of recombinant sphingosine kinase 1 (unknown origin) expressed in HEK293 cells using sphingosine as substrate at 50 uM after 30 mins relative to control in presence of [gamma32P]-ATP. Put shortly:
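Single-point inhibitor test at 50 μM with 250 μM ATP. […] Activity is reported as % of control, where control (100%) is activity with sphingosine alone. n = 3, mean ± SD.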

For assay [2], the target named is T2, Sphingosine kinase 2 (Homo sapiens) (UniProt Q9NRA0).
T2 sequence (whole entry): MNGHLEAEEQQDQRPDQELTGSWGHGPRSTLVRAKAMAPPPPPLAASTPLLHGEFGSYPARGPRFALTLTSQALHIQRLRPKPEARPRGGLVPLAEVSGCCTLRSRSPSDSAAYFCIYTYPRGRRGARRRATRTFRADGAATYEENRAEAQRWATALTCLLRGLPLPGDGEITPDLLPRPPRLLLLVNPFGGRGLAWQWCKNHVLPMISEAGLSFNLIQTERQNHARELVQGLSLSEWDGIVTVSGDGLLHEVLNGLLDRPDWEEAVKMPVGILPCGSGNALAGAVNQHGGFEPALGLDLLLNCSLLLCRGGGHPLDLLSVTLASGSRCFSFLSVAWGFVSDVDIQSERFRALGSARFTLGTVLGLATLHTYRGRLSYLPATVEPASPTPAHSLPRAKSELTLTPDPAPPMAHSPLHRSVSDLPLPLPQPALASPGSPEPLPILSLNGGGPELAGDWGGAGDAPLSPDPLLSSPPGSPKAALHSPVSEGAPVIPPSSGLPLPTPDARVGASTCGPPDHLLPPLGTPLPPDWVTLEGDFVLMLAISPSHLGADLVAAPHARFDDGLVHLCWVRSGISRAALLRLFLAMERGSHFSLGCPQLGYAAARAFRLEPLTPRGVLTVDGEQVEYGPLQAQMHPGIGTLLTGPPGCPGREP
Description: Inhibition of sphingosine kinase 2 (unknown origin) using sphingosine as substrate at 50 uM after 30 mins relative to control in presence of [gamma32P]-ATP.

For assay [3], the target named is T2, Sphingosine kinase 2 (Homo sapiens). Description: Activity at sphingosine kinase 2 (unknown origin) at 50 uM after 30 mins in presence of [gamma32P]-ATP.
The target in assay [4] is T1, Sphingosine kinase 1. Description: Inhibition of recombinant sphingosine kinase 1 (unknown origin) expressed in HEK293 cells using sphingosine as substrate at 100 uM after 30 mins relative to control in presence of [gamma32P]-ATP.
Assay [5] has as its target T1, Sphingosine kinase 1. Nature of the assay: Inhibition of recombinant sphingosine kinase 1 (unknown origin) expressed in HEK293 cells using sphingosine as substrate after 30 mins in presence of [gamma32P]-ATP.
Assay [6] addresses T2, Sphingosine kinase 2 (Homo sapiens). Description: (§1) Inhibition of sphingosine kinase 2 (unknown origin) using sphingosine as substrate after 30 mins in presence of [gamma32P]-ATP. The essentials:
(§2)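 Results are given as % of the sphingosine-only control, and IC50 was derived from the curve. n = 3, ± SD.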

A further assay deals with T3, Sphingosine kinase 2 (Homo sapiens, UniProt Q9NRA0).
T3 sequence (Q9NRA0 whole entry): T2 sequence (whole entry)
Described as §1. Put shortly: as §2

[7] abbreviates: 100 uM, in the assay text read “at 100 uM” for “at 50 uM”.

T1 sequence (Q9NYA1 whole entry): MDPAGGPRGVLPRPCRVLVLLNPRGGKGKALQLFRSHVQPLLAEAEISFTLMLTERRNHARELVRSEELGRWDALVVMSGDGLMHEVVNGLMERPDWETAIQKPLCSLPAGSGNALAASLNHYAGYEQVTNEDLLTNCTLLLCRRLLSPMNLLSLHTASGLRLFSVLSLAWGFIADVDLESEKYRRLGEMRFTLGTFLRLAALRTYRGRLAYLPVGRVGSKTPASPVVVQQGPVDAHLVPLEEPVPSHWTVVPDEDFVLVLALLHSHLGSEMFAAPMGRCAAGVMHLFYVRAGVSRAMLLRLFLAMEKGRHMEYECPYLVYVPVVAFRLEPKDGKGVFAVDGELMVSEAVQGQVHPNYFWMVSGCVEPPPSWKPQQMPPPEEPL

What is called inhibition is the relative decrease from the control value, in per cent. Consider `CCCCCCCCCCCCc1ccc(C(=O)N2CCC[C@@H]2CO)cc1`, for which the inhibition result at Sphingosine kinase 1 [1] was “inactive”.
Same read-out and setting: the value for `CCCCCCCCc1ccc(CCCCN2CCC(O)CC2)cc1` was “Active”.
Same read-out and setting: the value for `CCCCCCCCCCCCc1ccc(C(=O)N2CCC(O)CC2)cc1` was “inactive”.
As to `CCCCCCCCc1ccc(CCN2CCC(OC)CC2)cc1`, on Sphingosine kinase 1 [1], the inhibition result was “inactive”.
On the same count and under the same terms, in the case of `CCCCCc1cn(-c2ccc(CCN3CCC(O)CC3)cc2)nn1` it was “inactive”.
Same read-out and setting: the value for `CCCCCCCCc1ccc(CCN2CC[C@H](O)C2)cc1` was “Active”; that for `CCCCCCCCc1ccc(CN2CCC(O)CC2)cc1` was “Active”.
On the same count and under the same terms, in the case of `CCCCCCCCc1cn(-c2ccc(CCO)cc2)nn1` it was “inactive”.
For the compound `CCCCCCCCc1ccc(CCCN2CCC(O)CC2)cc1`, on Sphingosine kinase 1 [1], the inhibition entry was “Active”.
Turning to `CCCCCCCCc1ccc(CCN2CCC[C@H]2CO)cc1`, the inhibition was 45.7% in assay [2] (setting [7]) and 72.2% on Sphingosine kinase 1 [4]. Moreover, in assay [3], the result was Active.
For the compound `CCCCCCCCc1ccc(CCc2cccnc2)cc1`, the inhibition result at Sphingosine kinase 1 [1] is “inactive”.
Broadly, the IC50 is the point on the concentration scale where inhibition reaches its midpoint. Turning to `CCCCCCCCc1ccc(CCN2CCC(N)CC2)cc1`, at Sphingosine kinase 1 [5], the half-inhibitory concentration (IC50) was 16.9 µM and the inhibition result is “Dose-dependent effect”.
On to `CCCCc1cn(-c2ccc(CCN3CCC(O)CC3)cc2)nn1`, for which the inhibition result on Sphingosine kinase 1 [1] is “inactive”.
On to `CCCCCCCCCCCCc1ccc(CCN2CCC[C@H]2CO)cc1`, for which the inhibition in assay [2] (setting [7]) was determined as 49.7%; on Sphingosine kinase 1 [4], 49.9%. In addition, in assay [3], the outcome was Active.
`CCCCCCCCc1ccc(CCN2CCC(=O)CC2)cc1`: in assay [2] (50 uM), the inhibition result is “Active”.
Regarding `CCCCCc1cn(-c2ccc(CC[N+]3(C)CCCCC3)cc2)nn1`, the inhibition entry (at Sphingosine kinase 1 [1]; in assay [2] (50 uM)) was “inactive” each time.
Turning to `CCCCCCCCc1cn(-c2ccc(CCN3CCCCC3)cc2)nn1`, the inhibition entry at Sphingosine kinase 1 [1] is “inactive”.
For the compound `CCCCCc1cn(-c2ccc(CCN3CCCCC3)cc2)nn1`, on Sphingosine kinase 1 [1], the inhibition result is “inactive”.
On the same count and under the same terms, in the case of `CCCCCCCCc1ccc(C(=O)N2CCC(O)CC2)cc1` it was “inactive”; in that of `CCCCCCCCc1ccc(C(=O)Nc2ccc(O)cc2)cc1`, “inactive”; in that of `CCCCCCCCc1cn(-c2ccc(CCN3CCC(O)CC3)cc2)nn1`, “Active”.
Regarding `CCCCc1cn(-c2ccc(CC[N+]3(C)CCCCC3)cc2)nn1`, the inhibition entry (on Sphingosine kinase 1 [1]; in assay [2] (50 uM)) was “inactive” each time.
For `CCCCCCCCc1ccc(CCN2CC[C@@H](O)C2)cc1`, the inhibition result at Sphingosine kinase 1 [1] was “Active”.
On the same count and under the same terms, in the case of `CCCCCCCCc1ccc(C(=O)Nc2ccc(CCO)cc2)cc1` it was “inactive”; in that of `CCCCCCCCc1ccc(CCN2CCC(F)CC2)cc1`, “inactive”; in that of `Cc1ccc(CCN2CCC[C@@H]2CO)cc1`, “inactive”.
Take `CCCCCCCCc1cn(-c2ccc(CC[N+]3(C)CCCCC3)cc2)nn1`: the inhibition entry (on Sphingosine kinase 1 [1]; in assay [2] (50 uM)) was “inactive” in each case.
With `Cc1ccc(CCN2CCC(N=[N+]=[N-])CC2)cc1`, on Sphingosine kinase 1 [1], the inhibition entry is “inactive”.
Still for that read-out and setting: in the case of `CCCCCCCCCCCCc1ccc(C(=O)N2CCC[C@H]2CO)cc1` it was “inactive”; in that of `CCCCCCCCc1ccc(-n2cc(-c3cccnc3)nn2)cc1`, “inactive”.
Same read-out and setting: in the case of `CCCCCCCCc1ccc(C(=O)NCc2ccncc2)cc1` it was “inactive”; in that of `CCCCCCCCc1cn(-c2ccc(O)cc2)nn1`, “inactive”; in that of `Cc1ccc(CCN2CCC(N)CC2)cc1`, “inactive”.
`CCCCCCCCc1ccc(CCc2ccc[n+](C)c2)cc1`: the inhibition entry (at Sphingosine kinase 1 [1]; in assay [2] (50 uM)) was “inactive” in each case.
Turning to `CCCCCCCCCCCCc1ccc(CCN2CCC[C@@H]2CO)cc1`, the inhibition entry (in assay [6]; at Sphingosine kinase 1 [5]) was “Dose-dependent effect” in each case. Moreover, the IC50 at Sphingosine kinase 2 worked out at 5 µM; at Sphingosine kinase 1 [5] it was 5.3 µM.
`CCCCCCCCc1ccc(CCN2CCC[C@@H]2CO)cc1`: the inhibition result (in assay [6]; at Sphingosine kinase 1 [5]) was “Dose-dependent effect” each time. In addition, the results for the IC50 on Sphingosine kinase 2 and at Sphingosine kinase 1 [5] were 5.2 µM and 2.2 µM, respectively.
For `CCCCc1cn(-c2ccc(CCN3CCCCC3)cc2)nn1`, at Sphingosine kinase 1 [1], the inhibition result was “inactive”.
On the same count and under the same terms, the value for `CCCCCCCCCCCCc1ccc(CCN2CCC(N)CC2)cc1` was “inactive”; that for `CCCCCCCCc1ccc(CCN2CCC(N=[N+]=[N-])CC2)cc1` was “inactive”.
Still for that read-out and setting: the value for `Cc1ccc(CCN2CCC(O)CC2)cc1` was “inactive”.
As for `CCCCCCCCc1ccc(C[n+]2ccc(N3CCC(C)CC3)cc2)cc1`, the inhibition entry at Sphingosine kinase 1 [1] was “inactive”. Also, in assay [2] (50 uM), the inhibition result is “Active”.
